Measurements published in ChEMBL document CHEMBL4393676, “Design, Synthesis, and Preclinical Characterization of Selective Factor D Inhibitors Targeting the Alternative Complement Pathway” (J Med Chem, 2019).
pIC50: −log10 of the molar value. Converted amounts (≈) assume the structure as drawn.

Key:
Coagulation factor XI = Coagulation factor XI (Homo sapiens, UniProt P03951); test: Inhibition of F11a (unknown origin)
[1] = Clearance in C57BL/6 mouse at 1 mg/kg, iv or 10 mg/kg, po administered via gavage by HPLC-MS/MS analysis; assay type: ADME, organism-based; settings: in vivo
[2] = Oral bioavailability in C57BL/6 mouse 10 mg/kg by HPLC-MS/MS analysis; assay type: ADME, organism-based; settings: in vivo; for bioavailability: C57BL/6, mouse
Tryptase beta-2 = Tryptase beta-2 (Homo sapiens, UniProt P20231); test: Inhibition of tryptase-beta2 (unknown origin)
[3] = Solubility of the compound at pH 6.8; assay type: physicochemical; settings: buffer
[4] = Elimination half life in C57BL/6 mouse at 1 mg/kg, iv by HPLC-MS/MS analysis; assay type: ADME, organism-based; settings: in vivo, read-out: beta t1/2 (converted)
[5] = Cmax in C57BL/6 mouse at 10 mg/kg, po administered via gavage by HPLC-MS/MS analysis; assay type: ADME, organism-based; set-up: dose 10 mg/kg, route oral; settings: in vivo
[6] = Volume of distribution at steady state in C57BL/6 mouse at 1 mg/kg, iv or 10 mg/kg, po administered via gavage by HPLC-MS/MS analysis; assay type: ADME, organism-based; settings: in vivo, read-out: Vdss
[7] = AUC (0 to 7 hrs) in C57BL/6 mouse at 1 mg/kg, iv by HPLC-MS/MS analysis; assay type: ADME, organism-based; set-up: dose 1 mg/kg, time < 7 hr, route intravenous; settings: in vivo; for AUC(0-t) at 7 h: C57BL/6, mouse
[8] = AUC (0 to 7 hrs) in C57BL/6 mouse at 10 mg/kg, po administered via gavage by HPLC-MS/MS analysis; assay type: ADME, organism-based; set-up: time < 7 hr, dose 10 mg/kg, route oral; settings: in vivo; for AUC(0-t) at 7 h: C57BL/6, mouse
[9] = Time at which posterior eye cup concentration stays above in vitro IC50 for inhibition of FD-mediated alternative complementation pathway in 50% human whole blood in Brown Norway rat at 10 mg/kg, po; assay type: organism-based; settings: in vivo
How it was run: (§1)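 Three-month-old Brown Norway rats given single 10 mg/kg oral gavage, suspension in 0.5% HPMC/0.1% Tween 80. Plasma and both eyes' retina and posterior eye cup (RPE/choroid plus posterior sclera) taken from 2 rats per time at 0.25, 0.5, 1, 3, 6, 24 h; tissues homogenized in PBS with 10% acetonitrile, supernatants by HPLC-MS/MS. AUC dose normalized.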

[10] = Plasma concentration in Brown Norway rat at 10 mg/kg, po administered via gavage measured at 24 hrs post dose by HPLC-MS/MS analysis; assay type: ADME, organism-based; how it was run: as §1
[11] = Drug level in Brown Norway rat retina at 10 mg/kg, po administered via gavage measured at 24 hrs post dose by HPLC-MS/MS analysis; assay type: ADME, organism-based; settings: in vivo, BLD = below limit of detection; how it was run: as §1
[12] = Drug level in Brown Norway rat posterior eye cup at 10 mg/kg, po administered via gavage measured at 24 hrs post dose by HPLC-MS/MS analysis; assay type: ADME, organism-based; settings: read-out: Drug uptake; how it was run: as §1
[13] = Cmax in Beagle dog at 10 mg/kg, po administered via gavage by HPLC-MS/MS analysis; assay type: ADME, organism-based, Canis lupus familiaris; set-up: dose 10 mg/kg, route oral; settings: in vivo
How it was run: (§2)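 Beagle dogs, n=3 per route: IV 1 mg/kg in 2% 1N HCl, 20% PEG 300, 50% of 20% solutol in PBS; PO gavage 10 mg/kg as solution in 20% PEG 300, 10% solutol HS15, 70% citrate buffer pH 3. Blood at 5 min (IV), 15 min, 0.5, 1, 2, 4, 7, 24 h; HPLC-MS/MS (ESI positive); non-compartmental analysis; mean ± SD.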

[14] = Oral bioavailability in Beagle dog at 10 mg/kg administered via gavage by HPLC-MS/MS analysis; assay type: ADME, organism-based, Canis lupus familiaris; settings: in vivo; how it was run: as §2
Mus musculus [15] = test: Suppression of LPS-induced alternative complementation pathway in human FD knock-in C57BL/6 mouse assessed as reduction in plasma Ba level treated via oral gavage […] prior to LPS stimulation and measured up to 24 hrs post-dose; assay type: functional, organism-based
[16] = Half life in Beagle dog at 1 mg/kg, iv or 10 mg/kg, po administered via gavage by HPLC-MS/MS analysis; assay type: ADME, organism-based, Canis lupus familiaris; settings: in vivo; how it was run: as §2
[17] = Dose normalized AUC in Brown Norway rat retina at 10 mg/kg, po administered via gavage by HPLC-MS/MS analysis; assay type: ADME, organism-based; settings: in vivo; how it was run: as §1
Mus musculus [18] = test: Suppression of intravitreal injection-activated alternative complementation pathway in human FD knock-in C57BL/6 mouse model of local ocular injury assessed as reduction in ocular Ba level treated via oral gavage 2 hrs prior to intravitreal injection and measured after 4 hrs by Western blot analysis; assay type: functional, organism-based
How it was run: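 Human FD knock-in mice dosed by oral gavage (3 or 10 mg/kg) at time 0; 2 h later anesthetized and injected intravitreally with 1 µL sterile PBS. Eyes taken 4 h after injection; lysates analysed for Ba by Western blot, relative to vehicle, mean ± SEM.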

[19] = AUClast in Beagle dog at 10 mg/kg, po administered via gavage by HPLC-MS/MS analysis; assay type: ADME, organism-based, Canis lupus familiaris; set-up: dose 10 mg/kg, time 0 - last, route oral; settings: in vivo; how it was run: as §2
[20] = Clearance in Beagle dog at 1 mg/kg, iv or 10 mg/kg, po administered via gavage by HPLC-MS/MS analysis; assay type: ADME, organism-based, Canis lupus familiaris; settings: in vivo; how it was run: as §2
[21] = Volume of distribution at steady state in Beagle dog at 1 mg/kg, iv or 10 mg/kg, po administered via gavage by HPLC-MS/MS analysis; assay type: ADME, organism-based, Canis lupus familiaris; settings: in vivo, read-out: Vdss; how it was run: as §2
[22] = Tmax in Beagle dog at 10 mg/kg, po administered via gavage by HPLC-MS/MS analysis; assay type: ADME, organism-based, Canis lupus familiaris; settings: in vivo; how it was run: as §2
[23] = Dose normalized AUC in Brown Norway rat posterior eye cup at 10 mg/kg, po administered via gavage by HPLC-MS/MS analysis; assay type: ADME, organism-based; settings: in vivo; how it was run: as §1
[24] = Dose normalized AUC in Brown Norway rat plasma at 10 mg/kg, po administered via gavage by HPLC-MS/MS analysis; assay type: ADME, organism-based; settings: in vivo; how it was run: as §1

SMILES | clearance [1] [mL/min/kg] | bioavailability [2] [%] | half-life [4] [h] | Cmax [5] [µM] | Vd [6] [L/kg] | AUC(0-t) at 7 h [7] [µM·h] | AUC(0-t) at 7 h [8] [µM·h] | further results
NCc1cccc(-c2cccc(C(=O)Nc3ccccc3CC(=O)O)c2)c1 | 22 | 10 | – | – | – | – | – | pIC50 (Coagulation factor XI): 5.55; pIC50 (Tryptase beta-2): 5.64; solubility [3]: 220 µM (≈ 79.3 µg/mL)
NCc1cccc(-c2cccc(COc3ccccc3CC(=O)O)c2)c1 | 14 | 100 | – | – | – | – | – | –
N[C@H](CCO)c1cccc(-c2cccc(COc3ccccc3CC(=O)O)c2)c1 | 8.7 | 39 | 1.3 | 10.7 | 0.3 | 4.97 | 19.5 | –
N[C@H](CO)c1cccc(-c2cccc(COc3ccccc3CC(=O)O)c2)c1 | 2.6 | 83 | 1.6 | 31 | 0.3 | 16.1 | 125 | Time [9]: > 24 h; concentration at 24 h [10]: 0.034 µM; Drug uptake [11]: Bld; concentration at 24 h [12]: 0.29 µM; Cmax [13]: 16.5 µM; bioavailability [14]: 70%; Activity (Mus musculus [15]): Dose-dependent effect; half-life [16]: 3.8 h; AUC/dose [17]: 8 nM·h; Activity (Mus musculus [18]): Dose-dependent effect; AUC(0-t) [19]: 85 µM·h; clearance [20]: 3.8 mL/min/kg; Vd [21]: 0.8 L/kg; Tmax [22]: 0.8 h; AUC/dose [23]: 1160 nM·h; AUC/dose [24]: 2300 nM·h
N[C@H](CO)c1cccc(-c2cc(Br)cc(COc3ccccc3CC(=O)O)c2)c1 | 0.7 | – | 2.5 | 26 | 0.1 | – | – | F ([2]; mouse): 25%; AUC ([7]; mouse, 7 h): 48.7 µM·h; AUC ([8]; mouse, 7 h): 11.6 µM·h
